Source: PubChem BioAssay (SRMLSC)
Shown is part of a subset that was picked to be rich in hits.
HCT116 bCat-KO: primary screen for growth suppressors in beta-catenin knockout HCT116 cells (colon tumor, human). 140,000 compounds, 1.5% hits. HCT116 beta-catenin knockout viability, CellTiter-Glo, 60 h; active compounds read low. viability, % at 10 µM;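 active = viability at or under a set limit, the compound median less 4 SD, cut at about 6% in these data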;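 also: 0% = Hyamine 1622 control at 20 µM and 100% = untreated cell control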
H69AR inhibit: proliferation blockers of H69AR lung cancer cells, primary screen, cell-based, human, 86K library; H69AR lung tumor viability, ATP luminescence, 72 h; active compounds read low; 85,000 compounds, 6% hits; viability, % at 10 µM;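 active = viability at or below 40%; inactive = viability above 40%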;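 also: multidrug resistant small cell line overexpressing MRP-1 efflux transporter; 100% = mean luminescence of untreated control wells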
Fibroblast inh: antiproliferative effect on LL 47 fibroblasts – human, LL 47 cells, CellTiter-Glo luminescence, primary screen | LL 47 human lung fibroblast viability, ATP luminescence; active compounds read low | viability, % at 10 µM | 85,000 compounds, 1.1% hits | AID 719, 2007;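 active = viability at or below 50% in the single dose screen; inactive = viability above 50%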;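 also: compound exposure lasted 72 h before the ATP readout; 100% = median luminescence of untreated cell-only wells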
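Material: human LL 47 lung fibroblast cells; quantity: 1,150 cells/well; medium: IMEM plus 15% FBS; doses: 0.1% DMSO in all compound wells; timing: overnight attachment after seeding, then 72 h compound exposure at 37 °C; detection: CellTiter-Glo luminescence; measure: % viability of median cell-only signal; controls: cell-only wells, no compound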
HCT116 PTEN-null: growth suppression of PTEN-null HCT116, primary screen, cell-based, CellTiter-Glo; 140,000 compounds, 1.2% hits; AID 827, 2007; HCT116 PTEN-null viability, 60 h; active compounds read low; viability, % at 10 µM;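 active = viability at or below a set limit, 4 SD under the median of all tested compounds, cut at about 3.7% in these data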;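 also: PTEN knockout HCT116 line with beta catenin targeted HCT116 as companion control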
HUVEC inhibit: inhibitors of HUVEC proliferation, primary screen, cell-based, 384-well. viability, % at 10 µM (by protocol). CellTiter-Glo luminescence, 72 h; active compounds read low. 86,000 compounds, 1.1% hits. AID 648, 2007;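 active = viability at or below 30%; inactive = viability above 30%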;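 also: 100% = median luminescence of DMSO-only cell control wells on each plate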
* hit, by the source's call; / = not tested or not shown.

SMILES	HCT116 bCat-KO	H69AR inhibit	Fibroblast inh	HCT116 PTEN-null	HUVEC inhibit
O=C(Nc1ccc(Cl)c(Cl)c1)Nc1cc(S(=O)(=O)N2CCOCC2)ccc1N1CCCC1	37.5	/	/	23.7	/
O=c1cc(Nc2ccc3c(c2)OCCO3)[nH]c(=O)n1-c1ccc(Br)cc1	27.5	37.4*	94.9	46.5	82.6
CCOC(=O)C(C)Sc1cc(CS(=O)(=O)c2ccccc2)nc(-c2ccccc2)n1 (stereo unspecified)	94.5	/	/	82.3	/
S=C(Nc1ccc(Cl)c(Cl)c1)NC1CCCCC1	7.9	/	/	4.8	/
COc1ccc(S(=O)(=O)Nc2ccc(O)c3ccccc23)cc1	1.5*	1.8*	92.8	2.3*	2.3*
O=C1c2ccccc2C(=O)C12OC2c1ccc(Cl)cc1Cl (stereo unspecified)	2.6*	/	/	1.7*	/
O=C(O)CCC(=O)N1N=C(c2c(-c3ccccc3)c3cc(Cl)ccc3[nH]c2=O)CC1c1cccs1 (stereo unspecified)	84.6	/	/	92.3	/
Cc1ccc(-n2c(C)cc(C(=O)COc3c(CO)cc(F)cc3CO)c2C)cc1C	18.2	/	/	19.5	/
Cc1c(CN(C)C(=O)/C=C/c2ccc([N+](=O)[O-])cc2)cnn1C	93.2	/	/	89.4	/
COCCCNCCCOc1ccc(Cl)cc1C(C)(C)C	4.0*	/	/	3.1*	/
COc1ccc(O)c(-c2cc(-c3cccc(Br)c3)n[nH]2)c1	14.0	35.6*	95.7	37.2	43.4
CCCN(CCC)CC(O)Cn1cc(/C=C/C(=O)c2cccs2)c2ccccc21 (stereo unspecified)	1.2*	/	/	1.3*	/
CCOC(=O)C1=C(c2ccccc2)N=c2s/c(=C\c3cccc(O)c3)c(=O)n2C1c1cccs1 (stereo unspecified)	1.5*	/	/	1.5*	/
N#CC1=C(SCC(=O)c2ccc(Br)cc2)NC2=C(C(=O)CCC2)C1c1ccco1 (stereo unspecified)	20.0	16.7*	56.9	20.5	51.0
Cc1ccc(C(=O)Oc2ccc(Cl)c3cccnc23)cc1[N+](=O)[O-]	4.5*	/	/	9.7	/
COc1ccc(-c2nnc3sc(-c4cccs4)nn23)cc1OC	90.0	55.2	100.8	85.9	84.0
CCN(CC)S(=O)(=O)c1ccc(Cl)c(NC(=O)COC(=O)/C=C/c2ccc(O)c(OC)c2)c1	102.0	/	/	90.1	/
Cn1c(SCC(=O)N2c3ccccc3CCc3ccccc32)nnc1-c1ccc(O)cc1	89.8	/	/	84.7	/
Cc1cc(C)nc(SC2=CS(=O)(=O)c3ccccc32)n1	2.0*	5.8*	58.1	1.8*	93.6
COC(=O)C(Cc1ccccc1)P(=O)(c1ccccc1)c1ccccc1 (stereo unspecified)	87.2	/	/	95.3	/
CC(NC(=O)c1ccccc1)c1nc2ccccc2n1Cc1ccc(C#N)cc1 (stereo unspecified)	78.2	70.4	93.0	88.5	101.7
COc1ccc(/C=C\C(=O)c2c(O)ccc3c(C)cc(=O)oc23)cc1OC	19.8	/	/	25.1	/
CCCc1nc2sc3c(=O)n(N)cnc3c2c2c1CCCC2	85.7	/	/	85.4	/
c1ccc2c(c1)[nH]c1c(N3CCC4(CC3)OCCO4)ncnc12	52.5	39.5*	89.3	52.5	77.0
Cc1cc(NCCCn2ccnc2)n2ncc(-c3ccc(Cl)cc3)c2n1	8.1	19.4*	22.0*	4.5	9.4*
SMILES	HCT116 bCat-KO	H69AR inhibit	Fibroblast inh	HCT116 PTEN-null	HUVEC inhibit
CCOc1c(Br)cc(CNCc2cccs2)cc1OC	91.7	/	/	90.6	/
Cc1sc(NC(=O)c2ccco2)c(C(c2cccnc2)N2CCN(C)CC2)c1C (stereo unspecified)	89.4	83.9	100.7	95.6	96.8
CC(=O)c1cccc(NC(=O)Nc2ccc3c(c2)N(C)C(=O)CS3)c1	87.6	24.0*	93.5	91.5	33.7
CC(=O)Oc1cccc(/C=c2\sc3nc(-c4ccco4)nn3c2=O)c1	78.7	10.5*	93.1	93.1	72.6
CCOc1ccc(NS(=O)(=O)c2ccc(OCC)c3ncccc23)cc1	43.3	16.4*	75.5	42.3	65.9
O=C(Nc1ccc(Cl)cc1F)C1CC1	100.2	/	/	94.7	/
CCOc1cc(CNc2ccc(O)cc2)cc(Br)c1OCc1ccccc1F	4.0*	/	/	5.2	/
COc1ccc(/C=C2/SC(=O)N(NS(=O)(=O)c3ccccc3)C2=S)cc1OC	102.2	87.7	99.4	90.4	80.8
Cc1cc(-c2nn3c(-c4ccccc4)nnc3s2)c2ccccc2n1	67.1	77.2	99.2	57.8	77.0
